Results as given in ChEMBL document CHEMBL1154706, “Novel substituted and fused pyrrolizine derivatives: synthesis, anti-inflammatory and ulcerogenecity studies” (Eur J Med Chem, 2010).

Test system: Rattus norvegicus
Assay: Gastrointestinal toxicity in albino rat assessed ulcer index at 39.23 […], po
Assay type: organism-based
Details: in vivo
How it was run: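 Adult albino rats of both sexes (120–150 g), five per group, fasted 20 h before dosing. Compounds given orally as a suspension in 1% Tween; controls received vehicle. Dosed on three consecutive days with fasting/feeding cycles, then killed on day 4. Stomach opened along the greater curvature and rinsed with saline. Red spots counted and severity scored 0–4. Ulcer index derived from % incidence/10, mean ulcer number and mean severity.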

SMILES	UI
O=C(c1ccccc1)c1ccc2n1CCC2C(=O)O (stereo not drawn) [KETOROLAC]	11.6
Cc1ccc(NC(=O)c2c(NC(=O)C(C)c3cccc(C(=O)c4ccccc4)c3)c(C#N)c3n2CCC3)cc1 (racemic)	3.6
CC(C)Cc1ccc(C(C)C(=O)Nc2c(C#N)c3n(c2C(=O)Nc2ccc(Cl)cc2)CCC3)cc1 (racemic)	0
O=C(O)CCc1nc(=O)c2c3n(c(C(=O)Nc4ccc(Cl)cc4)c2[nH]1)CCC3	15.66
O=C(O)/C=C\c1nc(=O)c2c3n(c(C(=O)Nc4ccc(Cl)cc4)c2[nH]1)CCC3	17.09
CC(C)Cc1ccc(C(C)C(=O)Nc2c(C#N)c3n(c2C(=O)Nc2ccccc2)CCC3)cc1 (racemic)	0
O=C(O)/C=C\c1nc(=O)c2c3n(c(C(=O)Nc4ccccc4)c2[nH]1)CCC3	17.46
Cc1ccc(NC(=O)c2c3[nH]c(/C=C\C(=O)O)nc(=O)c3c3n2CCC3)cc1	18.3
Cc1ccc(NC(=O)c2c3[nH]c(CCC(=O)O)nc(=O)c3c3n2CCC3)cc1	17.91
CC(C(=O)Nc1c(C#N)c2n(c1C(=O)Nc1ccccc1)CCC2)c1cccc(C(=O)c2ccccc2)c1 (racemic)	0
O=C(O)CCc1nc(=O)c2c3n(c(C(=O)Nc4ccccc4)c2[nH]1)CCC3	16.66
Cc1ccc(NC(=O)c2c(NC(=O)C(C)c3ccc(CC(C)C)cc3)c(C#N)c3n2CCC3)cc1 (racemic)	3.2
CC(C(=O)Nc1c(C#N)c2n(c1C(=O)Nc1ccc(Cl)cc1)CCC2)c1cccc(C(=O)c2ccccc2)c1 (racemic)	3.6
